Assay outcomes from PubChem.
M1 antag = human M1 muscarinic receptor antagonists, primary screen, CHO-K1 cells, Fluo-8 calcium fluorescence, 1536-well | CHO-K1 hM1, ACh EC80 antagonist | inhibition, % at 3 µM | 360,000 compounds, 1.3% hits;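 active means percent inhibition above its own plate's cutoff, namely the mean of that plate's compound wells plus 3 SD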;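 further: peak over basal fluorescence ratio during 140 s after agonist addition; 0% = ACh EC80 plus DMSO and 100% = DMSO alone without agonist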
M1 ag = human M1 muscarinic receptor agonists, primary screen, Fluo-8 calcium fluorescence, CHO-K1 cells, HTS. AID 588814, 2011. 360,000 compounds, 0.33% hits. activation, % at 3 µM. Muscarinic acetylcholine receptor M1 (Homo sapiens), P11229. CHO-K1 hM1, agonist mode; 0% DMSO, 100% acetylcholine EC100;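 active means activation above the run's mean compound activation plus 3 SD, cut at about 16% in these data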;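 further: peak over basal fluorescence ratio within a 140 s kinetic read after compound addition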
M5 PAM = human M5 muscarinic receptor positive allosteric modulators, primary screen, CHO-K1 cells, Fluo-8 calcium fluorescence; CHO-K1 hM5, ACh EC20 PAM; 0% = ACh EC20, 100% = ACh EC100; activation, % at 3 µM; 360,000 compounds, 0.3% hits; AID 624038, 2012;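 active means activation above the run cutoff, the mean activation of all test compounds plus 3 SD, cut at about 18% in these data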
Target sequence (P08912 whole entry, looked up): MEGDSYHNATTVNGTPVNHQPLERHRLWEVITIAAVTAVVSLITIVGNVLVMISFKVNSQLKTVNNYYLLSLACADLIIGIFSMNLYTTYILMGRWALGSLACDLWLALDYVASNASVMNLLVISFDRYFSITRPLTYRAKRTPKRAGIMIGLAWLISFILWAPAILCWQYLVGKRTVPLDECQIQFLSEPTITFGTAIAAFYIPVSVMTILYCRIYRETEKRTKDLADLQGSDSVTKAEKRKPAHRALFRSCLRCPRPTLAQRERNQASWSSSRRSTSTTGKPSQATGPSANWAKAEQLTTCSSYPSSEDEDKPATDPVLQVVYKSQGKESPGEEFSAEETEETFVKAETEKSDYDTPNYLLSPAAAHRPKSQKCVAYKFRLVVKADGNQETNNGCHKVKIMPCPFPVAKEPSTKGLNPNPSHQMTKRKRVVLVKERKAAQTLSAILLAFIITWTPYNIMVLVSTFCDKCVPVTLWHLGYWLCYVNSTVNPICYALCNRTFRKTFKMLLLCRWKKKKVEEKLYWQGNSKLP
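Assay system: CHO-K1 hM5 cells. Also added: acetylcholine at EC20 concentration, added after compound. Dosing: 3 µM, single dose. Times: compound preincubation 140 s before EC20 acetylcholine addition. Signal: Fluo-8 calcium fluorescence. Measure: % activation relative to EC20 and EC100 ACh responses. Repeats: singlicate, one well per test compound.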
CHRM1 PAM = human M1 muscarinic receptor positive allosteric modulators, primary screen, CHO-K1 cells, Fluo-8 calcium fluorescence, 1536-well; Muscarinic acetylcholine receptor M1 (Homo sapiens), P11229; CHO-K1 hM1, ACh EC20; 0% = ACh EC20, 100% = maximal ACh; activation, % at 3 µM; 360,000 compounds, 0.088% hits; in the data active means activation above about 19%, passing the limit was not always enough
CHRM5 agonist = human M5 muscarinic receptor agonists, primary screen, CHO-K1 cells, Fluo-8 calcium fluorescence; Muscarinic acetylcholine receptor M5 (Homo sapiens), P08912; CHO-K1 hM5 cells; 0% DMSO wells, 100% maximal acetylcholine response; activation, % at 3 µM; 360,000 compounds, 0.19% hits; AID 624037, 2012;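 active means activation above the run's mean over test compounds plus 3 SD, cut at about 23% in these data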;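 further: signal is peak over basal fluorescence ratio across the kinetic read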
CHRM5 antagonist = human M5 muscarinic receptor antagonists, primary screen, CHO cells, Fluo-8 calcium fluorescence | CHO-hM5 cells, ACh EC80 | inhibition, % at 3 µM | 360,000 compounds, 0.59% hits | AID 624040, 2012;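 active means inhibition above a per-plate cutoff, the mean of that plate's test compounds plus 3 SD, cut at about 27% in these data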;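 further: 0% = acetylcholine EC80 with DMSO and 100% = DMSO without agonist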
* hit, by the source's call. Compounds with a hit are over-represented: about 2.2% of the library has one in this group of screens.

SMILES	M1 antag	M1 ag	M5 PAM	CHRM1 PAM	CHRM5 agonist	CHRM5 antagonist
COc1cc(Cl)cc2c1Sc1ccccc1/C2=C/CCN(C)C	68*	-4	-29	-24	-12	36*
O=S1(=O)CC=C(CSc2nc3ccccc3[nH]2)C1	26*	-11	-1	-19	-5	3
CN(C)S(=O)(=O)c1cccc(NC(=O)c2ccc(COc3ccccc3)cc2)c1	39*	-3	-22	-24	8	27*
CCN(CC)c1ccc2c(-c3ccc(S(=O)(=O)O)cc3S(=O)(=O)[O-])c3ccc(=[N+](CC)CC)cc-3oc2c1	29	86*	-8	-18	23	8
CCOC(=O)C(C)Sc1nnc(-c2ccccc2O)n1-c1ccc(C)cc1 (stereo unspecified)	-6	-6	8	2	-6	-2
CN1C(=S)SC(C)(C)C1(C)NO (stereo unspecified)	-9	0	26*	13	-1	-12
COc1cc([N+](=O)[O-])cc(/C=C2/SC(=S)N(Cc3ccccc3)C2=O)c1O	51*	38*	-5	-14	9	11
O=C(c1ccncc1)N1CCN(C2CCC(c3ccccc3)CC2)CC1 (stereo unspecified)	11	0	8	-2	-19	-3
CC(C)(C)OC(=O)NCCCC[C@H](NC(=O)c1nc[nH]c1C(=O)NCC(=O)OCc1ccccc1)C(=O)OC(C)(C)C	11	-3	-11	-4	-1	2
CC1CCCCN1CCCNC(=O)C1CCN(c2nc3ccccc3o2)CC1 (stereo unspecified)	78*	-10	3	-28	-5	0
O=C(Nc1ccccc1C(F)(F)F)C(O)(c1ccccc1)C1CCCCC1 (stereo unspecified)	7	-9	4	-12	-3	10
CC1O[C@@H](O[C@H](C)CC[C@@H](C)O)C(O)C[C@H]1O (stereo partly specified)	0	0	9	3	3	-2
CC(C)(C)c1ccc(C(=O)NC(=S)NNC(=O)COc2ccccc2)cc1	4	24*	-6	0	-4	5
CCOC(=O)c1ccc[n+](C(C)C(=O)c2ccc(-c3ccccc3)cc2)c1 (stereo unspecified)	12	-7	0	-19	-7	2
O=C(O)/C=C/c1cn(Cc2ccccc2Cl)nc1-c1ccccc1	-20	-3	20*	3	0	-4
COc1cccc(C(c2nnnn2C2CCCCC2)N2CCN(C/C=C/c3ccccc3)CC2)c1OC (stereo unspecified)	12	-6	-23	-21	-8	41*
COc1cccc(CNc2ccc(F)c([N+](=O)[O-])c2)c1O	90*	3	-8	-15	1	13
COc1ccc(-c2nn(-c3ccccc3)cc2C(=O)NC(=S)Nc2cc(Cl)ccc2Cl)cc1	-37	1	22*	26*	5	-16
CCCCc1[nH]c(=O)c(C#N)c2c1CCCC2	4	-4	7	3	0	-2
O=C1C2CCCCN2C(=O)N1CCCCN1CCN(c2ccccc2Oc2ccccc2)CC1 (stereo unspecified)	1	-8	-1	-3	-17	6
O=C1N/C(=N\S(=O)(=O)c2ccccc2)S/C1=C\c1cc([N+](=O)[O-])ccc1O	18	32*	-18	-25	45*	15
COc1ccc(C(C(=O)NC2CCCCC2)N(Cc2ccco2)C(=O)c2snc(C(N)=O)c2N)cc1 (stereo unspecified)	25*	-1	-10	-12	2	18
COc1ccc(NC(=O)Cc2nnc(SCC(=O)NC3CCCC3)n2C)cc1	-7	1	-1	2	-2	4
CCCCN(CCCC)C(=O)C[n+]1cccc(/C=N/O)c1	6	-12	6	-13	-5	-6
Cc1ccc(C)c(-n2c(=O)c(C#N)cc3c(=O)n4ccccc4nc32)c1	-3	-4	28*	5	2	2
SMILES	M1 antag	M1 ag	M5 PAM	CHRM1 PAM	CHRM5 agonist	CHRM5 antagonist
O=C(NCCC(=O)N1CCN(c2ccccc2O)CC1)c1ccc(Br)cc1	-35	1	-3	22*	3	-1
Cc1cn([C@@H](CCCCNC(=O)OC(C)(C)C)C(=O)NCCCCCCCCCCC(=O)N2CCN(C(=O)OC(C)(C)C)CC2)nn1	44*	-2	-40	-28	0	19
O=C(COC(=O)c1ccc(S(=O)(=O)N2CCCC2)cc1)NCc1ccc(F)cc1	-6	-6	7	9	-5	3
COC(=O)c1ccc(C(C(=O)NCc2ccccc2)N(Cc2cccs2)C(=O)c2cnccn2)cc1 (stereo unspecified)	21*	3	-18	-15	2	24
COc1ccc(CN2CCCC(C(=O)Nc3cccc(-n4cccn4)c3)C2)cc1 (stereo unspecified)	16	-3	0	-15	-6	-1
Fc1ccc(CN2CCN(C(c3ccccc3)c3ccccc3)CC2)cc1	36*	-8	-25	-27	-19	22
Cc1cccc(CN(C(=S)Nc2c(C)cccc2C)c2cccnc2)c1	-11	-5	18*	10	-13	-6
CN1CCC=C(C(=O)N2c3ccccc3Sc3ccc(Cl)cc32)C1	101*	-8	-32	-27	-22	99*
CCOc1ccc(NC(=S)NC(=O)/C=C/c2ccc(Br)cc2)c([N+](=O)[O-])c1	37*	-3	12	-5	-2	-7
O=C(Nc1nncs1)C1CCCC1	-11	5	19*	16	6	-9
CC1(c2ccc(OC(F)F)cc2)NC(=O)N(CC(=O)Nc2ccc(Cl)cc2F)C1=O (stereo unspecified)	24	17*	4	3	30*	3
Cc1cn(C(C)C)c(=O)n(-c2ccccc2)c1=O	-15	-1	3	8	2	1
COc1ccc(-c2n(CC(=O)OC3CC(C)CCC3C(C)C)c3ccccc3[n+]2C)cc1 (stereo unspecified)	28*	-10	-18	-24	-7	40*
O=C1CC(=C(c2ccccc2)c2ccccc2)C(=O)N1CCCCN1CCN(c2cccc(Cl)c2)CC1	39*	7	-18	-8	-8	11
CC1CC1c1ccc(/C=C(\C#N)C(=O)Nc2ccc(Cl)cc2)o1 (stereo unspecified)	9	-11	-6	-9	-3	-4
CN(C)CCNC(=S)Nc1ccc(Br)cc1	-12	-6	5	6	-3	2
COc1cccc(N2CN(CCc3ccccc3)CNC2=S)c1	-6	-2	7	3	-3	3
COC(=O)Cn1c(=O)cnc2ccccc21	-11	-3	2	-4	1	-3
